According to ChEMBL document CHEMBL5058577, “EUbOPEN Chemogenomics Library 2 (Multiplex)” (2022):

Tested on: U2OS
Test: Multiplex assay against U2OS
Type: toxicity, cell-based
Settings: human
Procedure, shortened: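 Compound was added to live cells that had been stained at seeding with Hoechst33342, BioTracker Green Microtubule Cytoskeleton Dye, MitoTracker Red and Annexin V Alexa Fluor 680, and imaging followed on a CQ1 microscope at 37°C and 5% CO2. CellPathfinder machine-learning gating divided cells into Hoechst high-intensity objects or normal cells, normal cells into healthy, pyknosed or fragmented nuclei, and pyknosed cells into mitotic or apoptotic. Tubulin, mitochondrial-mass and membrane-permeability phenotypes are per cents of healthy-nucleus cells.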

[1] = 12 h, 1 µM, compound concentration 1 uM, replicate 1
[2] = 12 h, 1 µM, compound concentration 1 uM, replicate 2
[3] = 12 h, 10 µM, compound concentration 10 uM, replicate 1
[4] = 12 h, 10 µM, compound concentration 10 uM, replicate 2
[5] = 24 h, 1 µM, compound concentration 1 uM, replicate 1
[6] = 24 h, 1 µM, compound concentration 1 uM, replicate 2
[7] = 24 h, 10 µM, compound concentration 10 uM, replicate 1
[8] = 24 h, 10 µM, compound concentration 10 uM, replicate 2
[9] = 48 h, 1 µM, compound concentration 1 uM, replicate 1
[10] = 48 h, 1 µM, compound concentration 1 uM, replicate 2
[11] = 48 h, 10 µM, compound concentration 10 uM, replicate 1
[12] = 48 h, 10 µM, compound concentration 10 uM, replicate 2

SMILES: CNC[C@H](O)c1ccc(O)c(O)c1 [EPINEPHRINE]
- Population Apoptotic (%) [1]: 88%
- Population Fragmented Nuclei (%) [1]: 35%
- Population Healthy Nuclei (%) [1]: 56%
- Population Hoechst High Intensity Objects (%) [1]: 2%
- Population Membrane Permeable-Phenotype (%) [1]: 5%
- Population Mitochondria Different-Phenotype (%) [1]: 1%
- Population Mitotic Cells (%) [1]: 11%
- Population Normal (%) [1]: 97%
- Population Pyknosed Nuclei (%) [1]: 7%
- Population Tubulin-Different-Phenotype (%) [1]: 2%
- Total Cell Count [1]: 229
- Population Apoptotic (%) [2]: 80%
- Population Fragmented Nuclei (%) [2]: 17%
- Population Healthy Nuclei (%) [2]: 77%
- Population Hoechst High Intensity Objects (%) [2]: 0%
- Population Membrane Permeable-Phenotype (%) [2]: 7%
- Population Mitochondria Different-Phenotype (%) [2]: 2%
- Population Mitotic Cells (%) [2]: 20%
- Population Normal (%) [2]: 100%
- Population Pyknosed Nuclei (%) [2]: 5%
- Population Tubulin-Different-Phenotype (%) [2]: 4%
- Total Cell Count [2]: 92
- Population Apoptotic (%) [3]: 92%
- Population Fragmented Nuclei (%) [3]: 41%
- Population Healthy Nuclei (%) [3]: 45%
- Population Hoechst High Intensity Objects (%) [3]: 6%
- Population Membrane Permeable-Phenotype (%) [3]: 7%
- Population Mitochondria Different-Phenotype (%) [3]: 1%
- Population Mitotic Cells (%) [3]: 8%
- Population Normal (%) [3]: 93%
- Population Pyknosed Nuclei (%) [3]: 13%
- Population Tubulin-Different-Phenotype (%) [3]: 4%
- Total Cell Count [3]: 199
- Population Apoptotic (%) [4]: 86%
- Population Fragmented Nuclei (%) [4]: 33%
- Population Healthy Nuclei (%) [4]: 50%
- Population Hoechst High Intensity Objects (%) [4]: 9%
- Population Membrane Permeable-Phenotype (%) [4]: 6%
- Population Mitochondria Different-Phenotype (%) [4]: 2%
- Population Mitotic Cells (%) [4]: 13%
- Population Normal (%) [4]: 90%
- Population Pyknosed Nuclei (%) [4]: 15%
- Population Tubulin-Different-Phenotype (%) [4]: 6%
- Total Cell Count [4]: 105
- Population Apoptotic (%) [5]: 84%
- Population Fragmented Nuclei (%) [5]: 28%
- Population Healthy Nuclei (%) [5]: 64%
- Population Hoechst High Intensity Objects (%) [5]: 2%
- Population Membrane Permeable-Phenotype (%) [5]: 6%
- Population Mitochondria Different-Phenotype (%) [5]: 1%
- Population Mitotic Cells (%) [5]: 15%
- Population Normal (%) [5]: 97%
- Population Pyknosed Nuclei (%) [5]: 7%
- Population Tubulin-Different-Phenotype (%) [5]: 2%
- Total Cell Count [5]: 278
- Population Apoptotic (%) [6]: 75%
- Population Fragmented Nuclei (%) [6]: 19%
- Population Healthy Nuclei (%) [6]: 68%
- Population Membrane Permeable-Phenotype (%) [6]: 7%
- Population Mitochondria Different-Phenotype (%) [6]: 5%
- Population Mitotic Cells (%) [6]: 25%
- Population Pyknosed Nuclei (%) [6]: 11%
- Population Tubulin-Different-Phenotype (%) [6]: 1%
- Total Cell Count [6]: 105
- Population Apoptotic (%) [7]: 94%
- Population Fragmented Nuclei (%) [7]: 39%
- Population Healthy Nuclei (%) [7]: 50%
- Population Hoechst High Intensity Objects (%) [7]: 9%
- Population Membrane Permeable-Phenotype (%) [7]: 11%
- Population Mitochondria Different-Phenotype (%) [7]: 5%
- Population Mitotic Cells (%) [7]: 5%
- Population Normal (%) [7]: 90%
- Population Pyknosed Nuclei (%) [7]: 10%
- Population Tubulin-Different-Phenotype (%) [7]: 6%
- Total Cell Count [7]: 195
- Population Apoptotic (%) [8]: 100%
- Population Fragmented Nuclei (%) [8]: 31%
- Population Healthy Nuclei (%) [8]: 45%
- Population Hoechst High Intensity Objects (%) [8]: 11%
- Population Membrane Permeable-Phenotype (%) [8]: 2%
- Population Mitochondria Different-Phenotype (%) [8]: 0%
- Population Mitotic Cells (%) [8]: 0%
- Population Normal (%) [8]: 88%
- Population Pyknosed Nuclei (%) [8]: 22%
- Population Tubulin-Different-Phenotype (%) [8]: 2%
- Total Cell Count [8]: 96
- Population Apoptotic (%) [9]: 87%
- Population Fragmented Nuclei (%) [9]: 24%
- Population Healthy Nuclei (%) [9]: 66%
- Population Hoechst High Intensity Objects (%) [9]: 0%
- Population Membrane Permeable-Phenotype (%) [9]: 9%
- Population Mitochondria Different-Phenotype (%) [9]: 5%
- Population Mitotic Cells (%) [9]: 12%
- Population Normal (%) [9]: 99%
- Population Pyknosed Nuclei (%) [9]: 9%
- Population Tubulin-Different-Phenotype (%) [9]: 4%
- Total Cell Count [9]: 333
- Population Apoptotic (%) [10]: 92%
- Population Fragmented Nuclei (%) [10]: 18%
- Population Healthy Nuclei (%) [10]: 72%
- Population Membrane Permeable-Phenotype (%) [10]: 4%
- Population Mitochondria Different-Phenotype (%) [10]: 3%
- Population Mitotic Cells (%) [10]: 7%
- Population Tubulin-Different-Phenotype (%) [10]: 2%
- Total Cell Count [10]: 150
- Population Apoptotic (%) [11]: 92%
- Population Fragmented Nuclei (%) [11]: 41%
- Population Healthy Nuclei (%) [11]: 44%
- Population Hoechst High Intensity Objects (%) [11]: 10%
- Population Membrane Permeable-Phenotype (%) [11]: 15%
- Population Mitochondria Different-Phenotype (%) [11]: 8%
- Population Mitotic Cells (%) [11]: 7%
- Population Normal (%) [11]: 89%
- Population Pyknosed Nuclei (%) [11]: 14%
- Population Tubulin-Different-Phenotype (%) [11]: 10%
- Total Cell Count [11]: 215
- Population Apoptotic (%) [12]: 94%
- Population Fragmented Nuclei (%) [12]: 36%
- Population Healthy Nuclei (%) [12]: 40%
- Population Hoechst High Intensity Objects (%) [12]: 17%
- Population Membrane Permeable-Phenotype (%) [12]: 24%
- Population Mitochondria Different-Phenotype (%) [12]: 13%
- Population Mitotic Cells (%) [12]: 5%
- Population Normal (%) [12]: 82%
- Population Pyknosed Nuclei (%) [12]: 23%
- Population Tubulin-Different-Phenotype (%) [12]: 13%
- Total Cell Count [12]: 87

SMILES: O=S(=O)(c1ccccc1)c1cnc2c(N3CCNCC3)cccc2c1 [INTEPIRDINE]
- Population Apoptotic (%) [1]: 76%
- Population Fragmented Nuclei (%) [1]: 23%
- Population Healthy Nuclei (%) [1]: 68%
- Population Hoechst High Intensity Objects (%) [1]: 1%
- Population Membrane Permeable-Phenotype (%) [1]: 6%
- Population Mitochondria Different-Phenotype (%) [1]: 3%
- Population Mitotic Cells (%) [1]: 23%
- Population Normal (%) [1]: 98%
- Population Pyknosed Nuclei (%) [1]: 7%
- Population Tubulin-Different-Phenotype (%) [1]: 4%
- Total Cell Count [1]: 267
- Population Apoptotic (%) [2]: 70%
- Population Fragmented Nuclei (%) [2]: 17%
- Population Healthy Nuclei (%) [2]: 71%
- Population Hoechst High Intensity Objects (%) [2]: 0%
- Population Membrane Permeable-Phenotype (%) [2]: 7%
- Population Mitochondria Different-Phenotype (%) [2]: 6%
- Population Mitotic Cells (%) [2]: 30%
- Population Normal (%) [2]: 100%
- Population Pyknosed Nuclei (%) [2]: 11%
- Population Tubulin-Different-Phenotype (%) [2]: 7%
- Total Cell Count [2]: 88
- Population Apoptotic (%) [3]: 58%
- Population Fragmented Nuclei (%) [3]: 25%
- Population Healthy Nuclei (%) [3]: 61%
- Population Hoechst High Intensity Objects (%) [3]: 3%
- Population Membrane Permeable-Phenotype (%) [3]: 23%
- Population Mitochondria Different-Phenotype (%) [3]: 11%
- Population Mitotic Cells (%) [3]: 41%
- Population Normal (%) [3]: 96%
- Population Pyknosed Nuclei (%) [3]: 12%
- Population Tubulin-Different-Phenotype (%) [3]: 14%
- Total Cell Count [3]: 204
- Population Apoptotic (%) [4]: 85%
- Population Fragmented Nuclei (%) [4]: 10%
- Population Healthy Nuclei (%) [4]: 79%
- Population Hoechst High Intensity Objects (%) [4]: 2%
- Population Membrane Permeable-Phenotype (%) [4]: 12%
- Population Mitochondria Different-Phenotype (%) [4]: 13%
- Population Mitotic Cells (%) [4]: 14%
- Population Normal (%) [4]: 97%
- Population Pyknosed Nuclei (%) [4]: 10%
- Population Tubulin-Different-Phenotype (%) [4]: 10%
- Total Cell Count [4]: 139
- Population Apoptotic (%) [5]: 80%
- Population Fragmented Nuclei (%) [5]: 22%
- Population Healthy Nuclei (%) [5]: 67%
- Population Hoechst High Intensity Objects (%) [5]: 2%
- Population Membrane Permeable-Phenotype (%) [5]: 7%
- Population Mitochondria Different-Phenotype (%) [5]: 2%
- Population Mitotic Cells (%) [5]: 19%
- Population Normal (%) [5]: 97%
- Population Pyknosed Nuclei (%) [5]: 9%
- Population Tubulin-Different-Phenotype (%) [5]: 4%
- Total Cell Count [5]: 319
- Population Apoptotic (%) [6]: 69%
- Population Fragmented Nuclei (%) [6]: 14%
- Population Healthy Nuclei (%) [6]: 73%
- Population Hoechst High Intensity Objects (%) [6]: 0%
- Population Membrane Permeable-Phenotype (%) [6]: 3%
- Population Mitochondria Different-Phenotype (%) [6]: 3%
- Population Mitotic Cells (%) [6]: 30%
- Population Normal (%) [6]: 99%
- Population Pyknosed Nuclei (%) [6]: 12%
- Population Tubulin-Different-Phenotype (%) [6]: 1%
- Total Cell Count [6]: 108
- Population Apoptotic (%) [7]: 72%
- Population Fragmented Nuclei (%) [7]: 23%
- Population Healthy Nuclei (%) [7]: 60%
- Population Hoechst High Intensity Objects (%) [7]: 3%
- Population Membrane Permeable-Phenotype (%) [7]: 17%
- Population Mitochondria Different-Phenotype (%) [7]: 14%
- Population Mitotic Cells (%) [7]: 27%
- Population Normal (%) [7]: 96%
- Population Pyknosed Nuclei (%) [7]: 16%
- Population Tubulin-Different-Phenotype (%) [7]: 10%
- Total Cell Count [7]: 233
- Population Apoptotic (%) [8]: 77%
- Population Fragmented Nuclei (%) [8]: 10%
- Population Healthy Nuclei (%) [8]: 77%
- Population Hoechst High Intensity Objects (%) [8]: 0%
- Population Membrane Permeable-Phenotype (%) [8]: 10%
- Population Mitochondria Different-Phenotype (%) [8]: 17%
- Population Mitotic Cells (%) [8]: 22%
- Population Normal (%) [8]: 99%
- Population Pyknosed Nuclei (%) [8]: 11%
- Population Tubulin-Different-Phenotype (%) [8]: 6%
- Total Cell Count [8]: 156
- Population Apoptotic (%) [9]: 89%
- Population Fragmented Nuclei (%) [9]: 15%
- Population Healthy Nuclei (%) [9]: 70%
- Population Hoechst High Intensity Objects (%) [9]: 3%
- Population Membrane Permeable-Phenotype (%) [9]: 6%
- Population Mitochondria Different-Phenotype (%) [9]: 4%
- Population Mitotic Cells (%) [9]: 10%
- Population Normal (%) [9]: 96%
- Population Pyknosed Nuclei (%) [9]: 14%
- Population Tubulin-Different-Phenotype (%) [9]: 4%
- Total Cell Count [9]: 416
- Population Apoptotic (%) [10]: 76%
- Population Fragmented Nuclei (%) [10]: 13%
- Population Healthy Nuclei (%) [10]: 68%
- Population Membrane Permeable-Phenotype (%) [10]: 3%
- Population Mitochondria Different-Phenotype (%) [10]: 2%
- Population Mitotic Cells (%) [10]: 23%
- Population Pyknosed Nuclei (%) [10]: 18%
- Population Tubulin-Different-Phenotype (%) [10]: 2%
- Total Cell Count [10]: 148
- Population Apoptotic (%) [11]: 78%
- Population Fragmented Nuclei (%) [11]: 22%
- Population Healthy Nuclei (%) [11]: 59%
- Population Hoechst High Intensity Objects (%) [11]: 4%
- Population Membrane Permeable-Phenotype (%) [11]: 15%
- Population Mitochondria Different-Phenotype (%) [11]: 7%
- Population Mitotic Cells (%) [11]: 22%
- Population Normal (%) [11]: 95%
- Population Pyknosed Nuclei (%) [11]: 17%
- Population Tubulin-Different-Phenotype (%) [11]: 6%
- Total Cell Count [11]: 302
- Population Apoptotic (%) [12]: 95%
- Population Fragmented Nuclei (%) [12]: 13%
- Population Healthy Nuclei (%) [12]: 75%
- Population Hoechst High Intensity Objects (%) [12]: 2%
- Population Membrane Permeable-Phenotype (%) [12]: 10%
- Population Mitochondria Different-Phenotype (%) [12]: 12%
- Population Mitotic Cells (%) [12]: 4%
- Population Normal (%) [12]: 97%
- Population Pyknosed Nuclei (%) [12]: 11%
- Population Tubulin-Different-Phenotype (%) [12]: 4%
- Total Cell Count [12]: 201
